Legend:
[1] = target: Botulinum neurotoxin type A (Clostridium botulinum) (UniProt P0DPI0); assay: Inhibition of Clostridium botulinum BoNT/A holotoxin-mediated SNAP-25 cleavage in mouse HBG3 cell-derived motor neurons assessed as full length of SNAP-25 at 10 uM preincubated for 30 mins followed by intoxication measured after 4 hrs by Western blot method relative to control; design: scale not given: the % may be the effect or the level left
[2] = target: Botulinum neurotoxin type A (Clostridium botulinum) (UniProt P0DPI0); assay: Inhibition of Clostridium botulinum BoNT/A holotoxin-mediated SNAP-25 cleavage in mouse HBG3 cell-derived motor neurons assessed as full length of SNAP-25 at 8 uM preincubated for 30 mins followed by intoxication measured after 4 hrs by Western blot method relative to control; design: scale not given: the % may be the effect or the level left
[3] = target: Botulinum neurotoxin type A (Clostridium botulinum) (UniProt P0DPI0); assay: Inhibition of Clostridium botulinum BoNT/A holotoxin-mediated SNAP-25 cleavage in mouse HBG3 cell-derived motor neurons assessed as full length of SNAP-25 at 16 uM treated at 30 mins post intoxication by Western blot method relative to control; design: scale not given: the % may be the effect or the level left
[4] = target: T1, Botulinum neurotoxin type A (Clostridium botulinum, UniProt P0DPI0); assay: (§1) Inhibition of Clostridium botulinum BoNT/A holotoxin-mediated SNAP-25 cleavage in mouse HBG3 cell-derived motor neurons preincubated for 30 mins followed by intoxication measured after 4 hrs by Western blot method
[5] = target: Botulinum neurotoxin type A (Clostridium botulinum) (UniProt P0DPI0); assay: as §1
[6] = Distribution co-efficient, log D of the compound at pH 1 by reversed-phase thin-layer chromatographic method; format: physicochemical; settings: buffer
Method in brief: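 Reversed-phase thin-layer chromatography at pH 1, mobile phase MeOH/HCl (70/30).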

[7] = target: Botulinum neurotoxin type A (Clostridium botulinum) (UniProt P0DPI0); assay: Inhibition of Clostridium botulinum BoNT/A holotoxin-mediated SNAP-25 cleavage in mouse HBG3 cell-derived motor neurons assessed as full length of SNAP-25 at 16 uM preincubated for 30 mins followed by intoxication measured after 4 hrs by Western blot method relative to control; design: scale not given: the % may be the effect or the level left
[8] = target: Botulinum neurotoxin type A (Clostridium botulinum) (UniProt P0DPI0); assay: Inhibition of Clostridium botulinum BoNT/A light chain at 20 uM using P39 as substrate preincubated for 10 mins followed by substrate addition measured after 10 mins by HPLC method relative to control
Method in brief: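 Purified BoNT/A light chain (20 nM) with 0.2 mg/mL BSA in 50 mM HEPES pH 7.4, preincubated with compound for 10 min at room temperature. Cleavage fragments were separated by reversed-phase HPLC (214/280 nm). Percent inhibition was taken from fragment peak areas with vs without compound. Mean of three experiments.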

[9] = target: Botulinum neurotoxin type A (Clostridium botulinum) (UniProt P0DPI0); assay: Inhibition of Clostridium botulinum BoNT/A holotoxin-mediated SNAP-25 cleavage in mouse HBG3 cell-derived motor neurons assessed as full length of SNAP-25 at 64 uM treated at 30 mins post intoxication by Western blot method relative to control; design: scale not given: the % may be the effect or the level left
Mus musculus [10] = assay: Toxicity in mouse assessed as effect on appearance at 160 mg/kg, po administered for 3 days measured 2 times a day for 30 days; format: organism-based; settings: in vivo, 720 h
Method in brief: (§2)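 Groups of five healthy mice were dosed per os for three consecutive days, suspended in 0.5% hydroxyethylcellulose–0.1% Tween 80. Behaviour and appearance were monitored twice daily for 30 days, with survival assessed at 30 days. Non-toxic was defined as all 5 surviving with normal appearance and behaviour.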

[11] = Distribution co-efficient, log D of the compound at pH 10 by reversed-phase thin-layer chromatographic method; format: physicochemical; settings: buffer
Method in brief: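 Reversed-phase thin-layer chromatography at pH 10, mobile phase acetone/NH3/H2O (85/5/10).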

[12] = target: Botulinum neurotoxin type A (Clostridium botulinum) (UniProt P0DPI0); assay: Inhibition of Clostridium botulinum BoNT/A holotoxin-mediated SNAP-25 cleavage in mouse HBG3 cell-derived motor neurons assessed as full length of SNAP-25 at 20 uM treated at 60 mins post intoxication by Western blot method relative to control; design: scale not given: the % may be the effect or the level left
Mus musculus [13] = assay: Toxicity in mouse assessed as effect on survival at 160 mg/kg, po administered for 3 days measured after 30 days; format: organism-based; settings: in vivo, 720 h; method in brief: as §2
[14] = target: T1, Botulinum neurotoxin type A; assay: (§3) Inhibition of Clostridium botulinum BoNT/A light chain using P39 as substrate preincubated for 10 mins followed by substrate addition measured after 10 mins by HPLC method
[15] = target: Botulinum neurotoxin type A (Clostridium botulinum) (UniProt P0DPI0); assay: as §3
Mus musculus [16] = assay: Toxicity in mouse assessed as effect on behavior at 160 mg/kg, po administered for 3 days measured 2 times a day for 30 days; format: organism-based; settings: in vivo, 720 h; method in brief: as §2
[17] = target: Botulinum neurotoxin type A (Clostridium botulinum) (UniProt P0DPI0); assay: Inhibition of Clostridium botulinum BoNT/A holotoxin-mediated SNAP-25 cleavage in mouse HBG3 cell-derived motor neurons assessed as full length of SNAP-25 at 20 uM treated at 30 mins post intoxication by Western blot method relative to control; design: scale not given: the % may be the effect or the level left
[18] = target: Botulinum neurotoxin type A (Clostridium botulinum) (UniProt P0DPI0); assay: Inhibition of Clostridium botulinum BoNT/A holotoxin-mediated SNAP-25 cleavage in mouse HBG3 cell-derived motor neurons assessed as full length of SNAP-25 at 20 uM preincubated for 30 mins followed by intoxication measured after 4 hrs by Western blot method relative to control; design: scale not given: the % may be the effect or the level left
Mus musculus [19] = assay: In vivo inhibition of Clostridium botulinum BoNT/A in CD1 mouse assessed as mouse survival at 1 mg/kg, ip administered 3 hrs post intoxication measured over 24 hrs relative to control; format: functional

Compound	Activity [1] [%]	Activity [2] [%]	Activity [3] [%]	IC50 [4] [µM]	inhibition [5]	chromatographic logD [6]	Activity [7] [%]	inhibition [8] [%]	Activity [9] [%]	Activity (Mus musculus [10])	chromatographic logD [11]	Activity [12] [%]	Activity (Mus musculus [13])	IC50 [14] [µM]	inhibition [15]	Activity (Mus musculus [16])	Activity [17] [%]	Activity [18] [%]	survival at 1 mg/kg (Mus musculus [19]) [%]
C[C@H](CCCNCCCCNc1ccnc2cc(Cl)ccc12)[C@H]1CC[C@H]2[C@@H]3[C@H](O)C[C@@H]4C[C@H](N)CC[C@]4(C)[C@H]3C[C@H](O)[C@]12C	46	58	49	8 to 16	Dose-dependent effect	2.97	58	48	69	–	–	–	–	–	–	–	–	–	–
CC(CCCNc1ccnc2ccccc12)NCc1ccc(-c2csc3ccc(F)cc23)cc1 (stereo not drawn)	58	–	–	10 to 20	Dose-dependent effect	–	–	75	–	Non-Toxic	3.85	17	Non-Toxic	7.4	Dose-dependent effect	Non-Toxic	16	68	–
N#Cc1ccc(-c2ccc(-c3ccc(CNCCCCCCCCNc4ccnc5ccccc45)cc3)s2)cc1	31	–	–	10 to 20	Dose-dependent effect	3.42	–	77	–	Non-Toxic	–	19	Non-Toxic	6.8	Dose-dependent effect	Non-Toxic	20	70	–
CC(CCN(C)CC12CC3CC(CC(C3)C1)C2)Nc1ccnc2cc(Cl)ccc12 (stereo not drawn)	63	–	–	< 10	Dose-dependent effect	–	–	67	–	–	3.47	16	–	11.7	Dose-dependent effect	–	15	72	–
CC(=O)O[C@H]1C[C@H]2[C@@H]([C@H](OC(C)=O)C[C@@H]3C[C@H](N)CC[C@@]32C)[C@@H]2CC[C@H]([C@H](C)CCCNCCCCNc3ccnc4ccccc34)[C@@]12C	28	–	–	10 to 20	Dose-dependent effect	2.14	–	80	–	–	–	49	–	5.7	Dose-dependent effect	–	48	67	–
CN(CCCCCCCCNc1ccnc2ccccc12)Cc1ccc(-c2ccc(-c3ccc(C#N)cc3)s2)cc1	54	–	–	5 to 10	Dose-dependent effect	3.33	–	35	–	Non-Toxic	–	22	Non-Toxic	–	–	Non-Toxic	34	60	–
CC(CCCN(C)Cc1ccc(-c2csc3ccc(C#N)cc23)cc1)Nc1ccnc2ccccc12 (stereo not drawn)	59	–	–	10 to 20	Dose-dependent effect	–	–	27	–	–	3.42	–	–	–	–	–	–	64	–
O=C(N/N=C/c1cc(O)c(O)cc1O)c1cc2ccccc2cc1O	–	–	–	–	–	–	–	–	–	–	–	–	–	–	–	–	–	–	30

From ChEMBL document CHEMBL4024803, “New Steroidal 4-Aminoquinolines Antagonize Botulinum Neurotoxin Serotype A in Mouse Embryonic Stem Cell Derived Motor Neurons in Postintoxication Model” (J Med Chem, 2018)
